Results on 9 molecules are retold here after ChEMBL document CHEMBL4229422, “Synthesis and pharmacological evaluation of pyrazolo[4,3-c]quinolinones as high affinity GABAA-R ligands and potential anxiolytics” (Bioorg Med Chem, 2018).

The source made the active and inactive calls. The rule behind the calls is not given here.

One may read the IC50 as the midpoint of a concentration-inhibition curve. A word on the Ki: it is a dissociation constant, usually derived from enzyme kinetics or from competition with a known ligand. Low readings indicate a stronger hold on the target, high ones a looser hold on the target.

Data set [1] is described as follows: Displacement of [3H]-FNZ from benzodiazepine binding site of GABAA receptor in bovine synaptosomal membranes after 1 hr by scintillation counting method. Format: cell membranes, Bos taurus.
Data set [2] relates to Rattus norvegicus. The data set can be described thus: Anxiogenic activity in Wistar rat assessed as reduction in time spent on open arms at 0.25 to 3 mg/kg, ip administered 30 mins prior to testing measured for 5 mins by elevated plus-maze test. Format: functional, organism-based. The essentials: (§1)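 Adult male Wistar rats (65–75 days, 280–320 g), group-housed, 12 h light–dark, 21-22 °C, handled on four days beforehand. Doses of 0.25, 0.5, 1 and 3 mg/kg were dissolved in propylenglycol, diluted in aqueous 0.6 % v/v Tween 80 and given ip 30 min before the EPM. Vehicle controls received the same mixture. Behaviour was recorded 5 min as % time in open arms relative to open plus closed arms. About 7 rats per dose, mean ± S.E.M., ANOVA.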

For data set [3], the system named is Rattus norvegicus. The experiment in a line: Toxicity in Wistar rat assessed as change in locomotor activity at 0.25 to 3 mg/kg, ip administered 30 mins. Format: organism-based. The following applies: in vivo, 0.5 h. The essentials: (§2)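 Locomotor or exploratory activity was scored as the number of closed-arm entries during the 5 min EPM session. Male Wistar rats (280–320 g) received 0.25–3 mg/kg ip 30 min beforehand, in propylenglycol diluted with 0.6 % v/v Tween 80. Vehicle-injected controls were included. About 7 rats per dose, ANOVA.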

Data set [4] deals with Rattus norvegicus. The experiment in a line: Anxiolytic activity in Wistar rat assessed as increase in time spent on open arms at 0.5 mg/kg, ip administered 30 mins prior to testing measured for 5 mins by elevated plus-maze test. Format: functional, organism-based. Summed up: as §1
Data set [5] has as its system Rattus norvegicus. The experiment in a line: Anxiogenic activity in Wistar rat assessed as reduction in time spent on open arms at 0.25 to 0.5 mg/kg, ip administered 30 mins prior to testing measured for 5 mins by elevated plus-maze test. Format: functional, organism-based. The essentials:
as §1

Data set [6] has as its system Rattus norvegicus. The experiment in a line: Anxiolytic activity in Wistar rat assessed as time spent on open arms at 1 mg/kg, ip administered 30 mins prior to testing measured for 5 mins by elevated plus-maze test (reference value: 20%). Format: functional. The essentials: as §1
In data set [7] the test system is Rattus norvegicus. The experiment in a line: Toxicity in Wistar rat assessed as change in locomotor activity at 1 mg/kg, ip administered 30 mins. Format: organism-based. The note with it: in vivo, 0.5 h. Summed up:
as §2

In data set [1], `Cc1ccc2[nH]cc3c(=O)n(-c4ccccc4F)nc-3c2c1` displayed an IC50 of 0.37 nM and an inhibitory constant (Ki) of 0.196 nM.

`Cc1ccc2[nH]cc3c(=O)n(-c4ccc(F)cc4)nc-3c2c1`: in data set [1], the IC50 turned out to be 1.15 nM and affinity was put at a Ki of 0.612 nM.

In data set [1], `O=c1c2c[nH]c3ccc(Br)cc3c-2nn1-c1ccc(F)cc1` gave an IC50 of 1.47 nM and a Ki of 0.78 nM. In the data set on Rattus norvegicus [2], the result was Active. In addition, the Activity entry with Rattus norvegicus [3] is “Toxic”.

Consider `COc1ccc(-n2nc3c4cc(Br)ccc4[nH]cc-3c2=O)cc1`, for which, in data set [1], the 50% inhibitory concentration (IC50) amounted to 0.326 nM and affinity was put at a Ki of 0.173 nM. The Activity result in the data set with Rattus norvegicus [3] is “Non-Toxic”. In the data set on Rattus norvegicus [4], the result was Active.

On to `O=c1c2c[nH]c3ccc(Br)cc3c-2nn1-c1ccccc1`, for which, in the data set with Rattus norvegicus [5], the outcome was Active. In addition, in data set [1], the half-inhibitory concentration (IC50) worked out at 0.823 nM and affinity was put at a Ki of 0.437 nM.

Regarding `COc1ccc2[nH]cc3c(=O)n(-c4ccccc4F)nc-3c2c1`, in data set [1], the half-inhibitory concentration (IC50) turned out to be 1.5 nM and the affinity, expressed as Ki, was 0.797 nM.

Regarding `COc1ccc(-n2nc3c4cc(C)ccc4[nH]cc-3c2=O)cc1`, the Activity in the data set with Rattus norvegicus [6] was 50%. Further, in data set [1], the IC50 is 0.542 nM and the Ki amounted to 0.288 nM. Also, the Activity entry with Rattus norvegicus [7] is recorded as “Non-Toxic”.

Regarding `COc1ccc2[nH]cc3c(=O)n(-c4ccc(F)cc4)nc-3c2c1`, in data set [1], the half-maximal inhibitory concentration (IC50) is 1.84 nM and the Ki was found to be 0.98 nM.

In data set [1], `Cc1ccc2[nH]cc3c(=O)n(-c4ccccc4)nc-3c2c1` came in with a 50% inhibitory concentration (IC50) of 0.589 nM and a Ki of 0.313 nM.
